The values below come from ChEMBL document CHEMBL3243961, “Synthesis and biological activity of 8-arylergolines” (1977).

Active and inactive are the calls of the source. The rule behind the calls is not given here.

The species entered for assay [1] is Rattus norvegicus. Kind of assay: Oxytocic activity in rat uterus smooth muscle up to 10 ug/ml. In kind it is functional, tissue-based. Conditions: Muscle tissue.
Assay [2] concerns Rattus norvegicus. Kind of assay: Antidepressant activity in rat assessed as antimuricidal activity at 10 mg/kg, ip. Type of assay: functional, organism-based. Also on record: dose 10 mg/kg. Put shortly: (§1)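 Rats screened in an antimuricidal (mouse-killing) test, used as a possible indicator of antidepressant activity.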
Assay [3] concerns Rattus norvegicus. Kind of assay: Decrease in prolactin level in rat serum at 1 mg, ip by radioimmunoassay. Type of assay: functional. Put shortly:
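Rats received test compound ip at 1 mg per rat. Serum prolactin was then measured by radioimmunoassay, and the result was expressed as the percent drop in serum prolactin.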

For assay [4], the target named is Serotonin (5-HT) receptor (Rattus norvegicus) (UniProt P35563+P35365+P32305+P31388+Q9JJ16+P28564+P30994+Q62758+P08909+P14842+P30940+P35364+P19327+P28565). Kind of assay: Inhibition of 5-HT receptor in rat stomach fundus relative to methysergide. Type of assay: tissue-based.
Assay [5] deals with T1, Adrenergic receptor alpha (Rattus norvegicus) (UniProt P15823+P23944+P43140+P22086+P19328+P22909). Kind of assay: Blockade of alpha-adrenoceptor in rat aorta. In kind it is tissue-based.
The test system of assay [6] is Rattus norvegicus. Kind of assay: Antidepressant activity in rat assessed as antimuricidal activity at 0.625 mg/kg, ip. Also on record: dose 0.625 mg/kg. In kind it is functional, organism-based.
For assay [7], the system named is Rattus norvegicus. Kind of assay: Antidepressant activity in rat assessed as antimuricidal activity at 5 mg/kg, ip. Type of assay: functional, organism-based. More on the design: dose 5 mg/kg. Put shortly:
as §1

Assay [8] has as its target T1, Adrenergic receptor alpha (Rattus norvegicus). Kind of assay: Blockade of alpha-adrenoceptor in rat aorta assessed as rightward shift in norepinephrine dose response curve. In kind it is tissue-based.
Assay [9] deals with Rattus norvegicus. Kind of assay: Antidepressant activity in rat assessed as antimuricidal activity at 20 mg/kg, ip. Type of assay: functional, organism-based. More on the design: dose 20 mg/kg. Put shortly:
as §1

Assay [10] concerns Rattus norvegicus. Kind of assay: Decrease in prolactin level in rat serum at 10 ug, ip by radioimmunoassay. In kind it is functional.

As to `CN1CC(c2ccc(Cl)cc2)C=C2c3cccc4c3[C@@H](CN4)C[C@H]21` (stereo partly drawn), in the assay listed under Rattus norvegicus [1], the result was inactive. `COc1ccc([C@@H]2C=C3c4cccc5[nH]cc(c45)C[C@H]3N(C)C2)cc1.O=C(O)/C=C\C(=O)O`: in the assay on Rattus norvegicus [2], the outcome was Active. Besides, the “inhibition (INH)” value in the assay on Rattus norvegicus [3] amounted to 81%. In addition, the 5-HT antagonist potency relative to methysergide in assay [4] is 100%. Moreover, the inhibition result in [5] was “Active”. Moreover, the result in the assay listed under Rattus norvegicus [1] was inactive. Take `CN1CCC=C2c3cccc4[nH]cc(c34)CC21` (racemic): the result with Rattus norvegicus [6] was Active. On to `CN1C[C@@H](c2ccccc2)C=C2c3cccc4c3[C@@H](CN4)C[C@H]21`, for which the result in the assay listed under Rattus norvegicus [1] was inactive.

Turning to `Cc1ccc([C@H]2C=C3c4cccc5c4[C@@H](CN5)C[C@H]3N(C)C2)cc1`, the outcome in the assay listed under Rattus norvegicus [1] was inactive.

With `CN1C[C@H](c2ccccc2)C=C2c3cccc4[nH]cc(c34)C[C@H]21.O=C(O)/C=C\C(=O)O`, the result in the assay with Rattus norvegicus [7] was Active. The “inhibition (INH)” value in the assay on Rattus norvegicus [3] amounted to 71%. This compound also gave a 5-HT antagonist potency relative to methysergide in assay [4] of 50%. In assay [8], the fold change (FC) was determined as 2. In the assay filed under Rattus norvegicus [1], the result was inactive. Take `CN1C[C@@H](c2ccccc2)C=C2c3cccc4[nH]cc(c34)C[C@H]21.O=C(O)/C=C\C(=O)O`: the result with Rattus norvegicus [9] and in the assay filed under Rattus norvegicus [1] was inactive. Also, the “inhibition (INH)” value in the assay on Rattus norvegicus [3] is listed as 88%. This compound also gave a 5-HT antagonist potency relative to methysergide in assay [4] of 10%. For the same compound, the inhibition entry in assay [5] was “Active”. Take `CN1C[C@@H](c2ccc3c(c2)OCO3)C=C2c3cccc4c3[C@@H](CN4)C[C@H]21`: in the assay filed under Rattus norvegicus [1], the outcome was inactive. Consider `CN1C[C@H](c2ccc3c(c2)OCO3)C=C2c3cccc4[nH]cc(c34)C[C@H]21`, for which the result in the assay with Rattus norvegicus [2] was Active. In addition, the inhibition entry with Rattus norvegicus [3] was “inactive”. This compound displayed a 5-HT antagonist potency relative to methysergide in [4] of 50%. The fold change (FC) in [8] came to 2. Further, the result in the assay filed under Rattus norvegicus [1] was inactive. Turning to `Cc1ccc([C@@H]2C=C3c4cccc5c4[C@@H](CN5)C[C@H]3N(C)C2)cc1`, the result in the assay listed under Rattus norvegicus [1] was inactive. Consider `CC(C)[C@H]1C(=O)N2CCC[C@H]2[C@]2(O)O[C@](NC(=O)[C@@H]3C=C4c5cccc6[nH]cc(c56)C[C@H]4N(C)C3)(C(C)C)C(=O)N12` [ERGOCORNINE], for which the “inhibition (INH)” value in the assay on Rattus norvegicus [10] was found to be 60%. On to `CN1CC(c2ccc(O)cc2)C=C2c3cccc4c3[C@@H](CN4)C[C@H]21` (stereo partly drawn), for which the outcome in the assay filed under Rattus norvegicus [1] was inactive. In the case of `CN1C[C@H](c2ccc3c(c2)OCO3)C=C2c3cccc4c3[C@@H](CN4)C[C@H]21`, the result in the assay listed under Rattus norvegicus [1] was inactive. Same read-out and setting: next, `CN1C[C@H](c2ccccc2)C=C2c3cccc4c3[C@@H](CN4)C[C@H]21`: “inactive”; `COc1ccc([C@H]2C=C3c4cccc5c4[C@@H](CN5)C[C@H]3N(C)C2)cc1`: “inactive”. For `COc1ccc([C@@H]2C=C3c4cccc5c4[C@@H](CN5)C[C@H]3N(C)C2)cc1`, in the assay listed under Rattus norvegicus [1], the result was inactive. Take `Cc1ccc([C@@H]2C=C3c4cccc5[nH]cc(c45)C[C@H]3N(C)C2)cc1`: in the assay filed under Rattus norvegicus [1], the result was inactive.
